Source: ChEMBL document CHEMBL4828740, “Discovery of Quinoxaline-Based P1-P3 Macrocyclic NS3/4A Protease Inhibitors with Potent Activity against Drug-Resistant Hepatitis C Virus Variants” (J Med Chem, 2021)
pEC50, pKi: −log10 of the molar value.

What was measured:
Hepatitis C virus [1] = assay: Antiviral activity against HCV genotype 1b harboring D168A mutant infected in human Huh7 cells incubated for 96 hrs by luciferase assay; format: functional, organism-based, Hepacivirus hominis; details: subtype 1b, Huh-7, 96 h
Summary of the method: (§1)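 Con1 (GT-1b) luciferase reporter replicon carrying the H77 (GT-1a) NS3 protease region, with the mutation introduced by megaprimer site-directed mutagenesis. Cured Huh7 cells were grown in DMEM with 10% heat-inactivated FBS and 0.1 mM non-essential amino acids, electroporated with replicon RNA transcripts, and kept with serially diluted inhibitor. EC50 was taken directly from the inhibition curves.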

[2] = molecular target: T1, Hepatitis C virus serine protease, NS3/NS4A (Hepatitis C virus, UniProt A3EZI9+D2K2A8); assay: Inhibition of HCV GT-1a NS3/4a protease using Ac-DE-D(Edans)-EE-Abu-c-[COO]-AS-K(Dabcy1)-NH2 preincubated for 1 hr followed by substrate addition; format: protein complex, Hepatitis C virus subtype 1a
Hepatitis C virus [3] = assay: Antiviral activity against HCV genotype 1b infected in human Huh7 cells incubated for 96 hrs by luciferase assay; format: functional, organism-based, Hepacivirus hominis; details: Huh-7, 96 h
Summary of the method: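 Con1 (GT-1b) luciferase reporter replicon carrying the H77 (GT-1a) NS3 protease region, either WT or with A156T or D168A introduced by megaprimer mutagenesis. Cured Huh7 cells grown in DMEM with 10% heat-inactivated FBS and 0.1 mM non-essential amino acids. Cells electroporated with replicon RNA and kept with serially diluted inhibitor.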

Hepatitis C virus [4] = assay: Antiviral activity against HCV genotype 1b harboring A156T mutant infected in human Huh7 cells incubated for 96 hrs by luciferase assay; format: functional, organism-based, Hepacivirus hominis; details: subtype 1b, Huh-7, 96 h; summary of the method: as §1
[5] = molecular target: T1, Hepatitis C virus serine protease, NS3/NS4A; assay: Inhibition of HCV GT-3a NS3/4a protease using Ac-DE-D(Edans)-EE-Abu-c-[COO]-AS-K(Dabcy1)-NH2 preincubated for 1 hr followed by substrate addition; format: protein-complex assay, Hepatitis C virus subtype 3a

SMILES | pEC50 (Hepatitis C virus [1]) | pKi [2] | pEC50 (Hepatitis C virus [3]) | pEC50 (Hepatitis C virus [4]) | pKi [5]
CCC1(OC(=O)N[C@H]2CCCCC/C=C/[C@@H]3C[C@@]3(C(=O)NS(=O)(=O)C3(C)CC3)NC(=O)[C@@H]3C[C@@H](Oc4nc5cc(OC)ccc5nc4C)CN3C2=O)CCCC1 | 8.33 | 8.89 | 8.80 | 8.08 | –
COc1ccc2nc(C)c(O[C@@H]3C[C@H]4C(=O)N[C@]5(C(=O)NS(=O)(=O)C6(C)CC6)C[C@H]5/C=C/CCCCC[C@H](NC(=O)O[C@@H]5CCC[C@H]5F)C(=O)N4C3)nc2c1 | 7.37 | 8.64 | 9.40 | 7.92 | 6.67
COc1ccc2nc(O[C@@H]3C[C@H]4C(=O)N[C@]5(C(=O)NS(=O)(=O)C6(C)CC6)C[C@H]5/C=C/CCCCC[C@H](NC(=O)OC(C)(C)C)C(=O)N4C3)c(C(F)(F)F)nc2c1 | 8.33 | 8.24 | 9.05 | 7.92 | 6.64
COc1ccc2nc(O[C@@H]3C[C@H]4C(=O)N[C@]5(C(=O)NS(=O)(=O)C6(C)CC6)C[C@H]5/C=C/CCCCC[C@H](NC(=O)OCC5(C)CC5)C(=O)N4C3)c(C(F)(F)F)nc2c1 | 8.08 | 8.54 | 8.24 | 7.39 | –
COc1ccc2nc(O[C@@H]3C[C@H]4C(=O)N[C@]5(C(=O)NS(=O)(=O)C6(C)CC6)C[C@H]5/C=C/CCCCC[C@H](NC(=O)O[C@@H](C)C5CC5)C(=O)N4C3)c(C(F)(F)F)nc2c1 | 7.74 | 8.00 | 8.48 | 7.74 | 6.39
COc1ccc2nc(C)c(O[C@@H]3C[C@H]4C(=O)N[C@]5(C(=O)NS(=O)(=O)C6(C)CC6)C[C@H]5/C=C/CCCCC[C@H](NC(=O)OC5(C)CC5)C(=O)N4C3)nc2c1 | 8.46 | 8.36 | 9.52 | 7.92 | –
COc1ccc2nc(C)c(O[C@@H]3C[C@H]4C(=O)N[C@]5(C(=O)NS(=O)(=O)C6(C)CC6)C[C@H]5/C=C/CCCCC[C@H](NC(=O)O[C@H](C)C(C)C)C(=O)N4C3)nc2c1 | 8.72 | 8.82 | 9.52 | 8.11 | –
COc1ccc2nc(O[C@@H]3C[C@H]4C(=O)N[C@]5(C(=O)NS(=O)(=O)C6(C)CC6)C[C@H]5/C=C/CCCCC[C@H](NC(=O)OC5C[C@@H]6C[C@@H]6C5)C(=O)N4C3)c(C(F)(F)F)nc2c1 (stereo not given in full) | 8.68 | 9.70 | – | 7.15 | 6.77
COc1ccc2nc(O[C@@H]3C[C@H]4C(=O)N[C@]5(C(=O)NS(=O)(=O)C6(C)CC6)C[C@H]5/C=C/CCCCC[C@H](NC(=O)OC5(C)CC5)C(=O)N4C3)c(C(F)(F)F)nc2c1 | 7.85 | 7.96 | 8.24 | 7.00 | –
CCC(CC)OC(=O)N[C@H]1CCCCC/C=C/[C@@H]2C[C@@]2(C(=O)NS(=O)(=O)C2(C)CC2)NC(=O)[C@@H]2C[C@@H](Oc3nc4ccc(OC)cc4nc3C(F)(F)F)CN2C1=O | 7.77 | 8.34 | 8.39 | 7.07 | 6.08
COc1ccc2nc(C)c(O[C@@H]3C[C@H]4C(=O)N[C@]5(C(=O)NS(=O)(=O)C6(C)CC6)C[C@H]5/C=C/CCCCC[C@H](NC(=O)OC5CC(F)(F)C5)C(=O)N4C3)nc2c1 | 8.39 | 9.22 | 9.22 | 8.28 | –
CCC(C)(C)OC(=O)N[C@H]1CCCCC/C=C/[C@@H]2C[C@@]2(C(=O)NS(=O)(=O)C2(C)CC2)NC(=O)[C@@H]2C[C@@H](Oc3nc4ccc(OC)cc4nc3C(F)(F)F)CN2C1=O | 7.96 | 8.57 | 8.82 | 8.00 | 6.62
COc1ccc2nc(C)c(O[C@@H]3C[C@H]4C(=O)N[C@]5(C(=O)NS(=O)(=O)C6(C)CC6)C[C@H]5/C=C/CCCCC[C@H](NC(=O)OC5(C)CCCC5)C(=O)N4C3)nc2c1 | 8.33 | 8.74 | 8.43 | 7.31 | 6.82
COc1ccc2nc(O[C@@H]3C[C@H]4C(=O)N[C@]5(C(=O)NS(=O)(=O)C6(C)CC6)C[C@H]5/C=C/CCCCC[C@H](NC(=O)O[C@H](C)C5CC5)C(=O)N4C3)c(C(F)(F)F)nc2c1 | 7.72 | 7.92 | 8.59 | 7.36 | –
COc1ccc2nc(O[C@@H]3C[C@H]4C(=O)N[C@]5(C(=O)NS(=O)(=O)C6(C)CC6)C[C@H]5/C=C/CCCCC[C@H](NC(=O)OCC(C)(C)C)C(=O)N4C3)c(C(F)(F)F)nc2c1 | 7.85 | 8.54 | 8.31 | 6.80 | –
COc1ccc2nc(C)c(O[C@@H]3C[C@H]4C(=O)N[C@]5(C(=O)NS(=O)(=O)C6(C)CC6)C[C@H]5/C=C/CCCCC[C@H](NC(=O)OC(C)C)C(=O)N4C3)nc2c1 | – | 8.68 | – | – | –

SMILES | pEC50 (Hepatitis C virus [1]) | pKi [2] | pEC50 (Hepatitis C virus [3]) | pEC50 (Hepatitis C virus [4]) | pKi [5]
COc1ccc2nc(C)c(O[C@@H]3C[C@H]4C(=O)N[C@]5(C(=O)NS(=O)(=O)C6(C)CC6)C[C@H]5/C=C/CCCCC[C@H](NC(=O)OC5CCCC5)C(=O)N4C3)nc2c1 | 8.72 | 8.96 | 10.00 | – | 6.92
COc1ccc2nc(C)c(O[C@@H]3C[C@H]4C(=O)N[C@]5(C(=O)NS(=O)(=O)C6(C)CC6)C[C@H]5/C=C/CCCCC[C@H](NC(=O)OC5CCCCC5)C(=O)N4C3)nc2c1 | 8.52 | 9.05 | 9.70 | 8.17 | 6.84
COc1ccc2nc(C)c(O[C@@H]3C[C@H]4C(=O)N[C@]5(C(=O)NS(=O)(=O)C6(C)CC6)C[C@H]5/C=C/CCCCC[C@H](NC(=O)OC5(C)CCC5)C(=O)N4C3)nc2c1 | 8.47 | 8.85 | 9.30 | 8.38 | –
COc1ccc2nc(C)c(O[C@@H]3C[C@H]4C(=O)N[C@]5(C(=O)NS(=O)(=O)C6(C)CC6)C[C@H]5/C=C/CCCCC[C@H](NC(=O)O[C@@H](C)C(F)(F)F)C(=O)N4C3)nc2c1 | – | 9.15 | 9.10 | 8.09 | –
COc1ccc2nc(C)c(O[C@@H]3C[C@H]4C(=O)N[C@]5(C(=O)NS(=O)(=O)C6(C)CC6)C[C@H]5/C=C/CCCCC[C@H](NC(=O)O[C@@H](C)C(C)C)C(=O)N4C3)nc2c1 | 8.44 | 8.72 | 9.22 | 8.15 | –
COc1ccc2nc(O[C@@H]3C[C@H]4C(=O)N[C@]5(C(=O)NS(=O)(=O)C6(C)CC6)C[C@H]5/C=C/CCCCC[C@H](NC(=O)O[C@@H]5CCC[C@H]5F)C(=O)N4C3)c(C(F)(F)F)nc2c1 | 8.64 | 8.10 | 9.70 | 7.46 | –
COc1ccc2nc(C)c(O[C@@H]3C[C@H]4C(=O)N[C@]5(C(=O)NS(=O)(=O)C6(C)CC6)C[C@H]5/C=C/CCCCC[C@H](NC(=O)O[C@@H](C)C5CC5)C(=O)N4C3)nc2c1 | 8.00 | 8.74 | 8.28 | 6.89 | –
COc1ccc2nc(O[C@@H]3C[C@H]4C(=O)N[C@]5(C(=O)NS(=O)(=O)C6(C)CC6)C[C@H]5/C=C/CCCCC[C@H](NC(=O)OCC5(C(F)(F)F)CC5)C(=O)N4C3)c(C(F)(F)F)nc2c1 | 8.34 | 8.46 | 8.92 | 7.37 | –
CCc1nc2ccc(OC)cc2nc1O[C@@H]1C[C@H]2C(=O)N[C@]3(C(=O)NS(=O)(=O)C4CC4)C[C@H]3/C=C/CCCCC[C@H](NC(=O)OC(C)(C)C)C(=O)N2C1 | 8.20 | – | – | – | –
COc1ccc2nc(C)c(O[C@@H]3C[C@H]4C(=O)N[C@]5(C(=O)NS(=O)(=O)C6(C)CC6)C[C@H]5/C=C/CCCCC[C@H](NC(=O)OCC5(C)CC5(F)F)C(=O)N4C3)nc2c1 (stereo not given in full) | 8.68 | 8.51 | 9.52 | 8.08 | 7.00
COc1ccc2nc(C)c(O[C@@H]3C[C@H]4C(=O)N[C@]5(C(=O)NS(=O)(=O)C6(C)CC6)C[C@H]5/C=C/CCCCC[C@H](NC(=O)OCC5(C)CC5)C(=O)N4C3)nc2c1 | 8.42 | 9.15 | 9.10 | 8.07 | –
COc1ccc2nc(O[C@@H]3C[C@H]4C(=O)N[C@]5(C(=O)NS(=O)(=O)C6(C)CC6)C[C@H]5/C=C/CCCCC[C@H](NC(=O)OC5CC(F)(F)C5)C(=O)N4C3)c(C(F)(F)F)nc2c1 | 8.16 | 7.96 | 8.49 | 7.46 | –
COc1ccc2nc(O[C@@H]3C[C@H]4C(=O)N[C@]5(C(=O)NS(=O)(=O)C6(C)CC6)C[C@H]5/C=C/CCCCC[C@H](NC(=O)OCC(C)C)C(=O)N4C3)c(C(F)(F)F)nc2c1 | 7.82 | 8.40 | 8.32 | 7.04 | –
COc1ccc2nc(O[C@@H]3C[C@H]4C(=O)N[C@]5(C(=O)NS(=O)(=O)C6(C)CC6)C[C@H]5/C=C/CCCCC[C@H](NC(=O)O[C@H](C)C(C)C)C(=O)N4C3)c(C(F)(F)F)nc2c1 | 8.20 | 8.52 | 8.68 | 7.35 | –
COc1ccc2nc(C)c(O[C@@H]3C[C@H]4C(=O)N[C@]5(C(=O)NS(=O)(=O)C6(C)CC6)C[C@H]5/C=C/CCCCC[C@H](NC(=O)O[C@H](C)C5CC5)C(=O)N4C3)nc2c1 | 8.43 | 8.82 | 9.52 | 7.96 | –
COc1ccc2nc(C)c(O[C@@H]3C[C@H]4C(=O)N[C@]5(C(=O)NS(=O)(=O)C6(C)CC6)C[C@H]5/C=C/CCCCC[C@H](NC(=O)OC5CCC5)C(=O)N4C3)nc2c1 | 8.57 | 9.52 | 10.00 | 8.47 | 6.96
